Experimental data reported in ChEMBL document CHEMBL2177011, “Discovery, synthesis, and biological evaluation of orally active pyrrolidone derivatives as novel inhibitors of p53-MDM2 protein-protein interaction” (J Med Chem, 2012).

Columns and labels:
[1] = molecular target: Tumour suppressor p53/oncoprotein Mdm2 (Homo sapiens, UniProt P04637+Q00987); assay: (§1) Inhibition of p53-MDM2 interaction after 1 hr by fluorescence polarization assay; type: protein assay
[2] = molecular target: Tumour suppressor p53/oncoprotein Mdm2 (Homo sapiens, UniProt Q00987); assay: as §1; type: protein assay
Chain of Tumour suppressor p53/oncoprotein Mdm2 (Homo sapiens, UniProt Q00987) (P04637 whole entry): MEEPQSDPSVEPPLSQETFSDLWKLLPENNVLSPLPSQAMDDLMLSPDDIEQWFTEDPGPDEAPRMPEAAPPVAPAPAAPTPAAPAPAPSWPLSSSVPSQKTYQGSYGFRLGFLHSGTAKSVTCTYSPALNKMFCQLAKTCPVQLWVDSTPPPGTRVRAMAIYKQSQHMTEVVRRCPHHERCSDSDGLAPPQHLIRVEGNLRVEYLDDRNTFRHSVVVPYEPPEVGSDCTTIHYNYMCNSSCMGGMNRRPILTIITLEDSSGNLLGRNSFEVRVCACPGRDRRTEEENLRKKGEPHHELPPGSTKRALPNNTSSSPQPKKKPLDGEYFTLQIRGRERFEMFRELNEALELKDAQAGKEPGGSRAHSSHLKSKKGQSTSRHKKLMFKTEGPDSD
Chain of Tumour suppressor p53/oncoprotein Mdm2 (Homo sapiens, UniProt Q00987) (Q00987 whole entry): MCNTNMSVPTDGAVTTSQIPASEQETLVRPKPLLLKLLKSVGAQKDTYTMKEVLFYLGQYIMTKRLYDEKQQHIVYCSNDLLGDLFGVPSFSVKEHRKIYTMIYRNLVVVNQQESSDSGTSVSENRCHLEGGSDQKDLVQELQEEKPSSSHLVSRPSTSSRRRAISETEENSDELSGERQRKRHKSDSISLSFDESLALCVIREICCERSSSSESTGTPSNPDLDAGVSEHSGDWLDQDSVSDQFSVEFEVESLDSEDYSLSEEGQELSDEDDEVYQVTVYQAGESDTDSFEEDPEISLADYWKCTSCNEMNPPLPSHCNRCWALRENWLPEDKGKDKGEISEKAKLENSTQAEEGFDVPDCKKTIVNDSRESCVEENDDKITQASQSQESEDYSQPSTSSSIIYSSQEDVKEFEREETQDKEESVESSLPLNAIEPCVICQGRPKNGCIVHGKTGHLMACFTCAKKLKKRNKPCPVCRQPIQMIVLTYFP

NCI-H1299 = assay: Antiproliferative activity against p53 deficient human NCI-H1299 cells after 72 hrs by MTT assay; type: functional, cell-based; settings: NCI-H1299, 72 h
Outline: (§2)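 Cells seeded at 5−6 × 10⁴ per well and cultured 24 h, then exposed in triplicate wells to a range of compound concentrations for 72 h, with 0.1% DMSO as control. MTT (5 mg/mL solution) was added for 4 h at 37 °C, formazan dissolved in DMSO, absorbance read at 570 nm. Drug-free wells served as blanks; IC50 calculated.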

U2OS = assay: Antiproliferative activity against human U2OS cells expressing wild type p53 after 72 hrs by MTT assay; type: functional, cell-based; outline: as §2
A549 [3] = assay: Antiproliferative activity against human A549 cells expressing wild type p53 after 72 hrs by MTT assay; type: functional, cell-based; settings: Homo sapiens, A549, 72 h; read-out: IC50; outline: as §2
SAOS-2 = assay: Antiproliferative activity against p53 deficient human Saos2 cells after 72 hrs by MTT assay; type: functional, cell-based; settings: SAOS-2, 72 h; outline: as §2
[4] = molecular target: Tumour suppressor protein p53/Mdm4 (Homo sapiens, UniProt P04637+O15151); assay: (§3) Inhibition of p53-MDMX interaction after 1 hr by fluorescence polarization assay; type: protein assay
Chain of Tumour suppressor protein p53/Mdm4 (Homo sapiens, UniProt P04637+O15151) (P04637 whole entry): as the sequence (P04637 whole entry) above
Chain of Tumour suppressor protein p53/Mdm4 (Homo sapiens, UniProt P04637+O15151) (O15151 whole entry): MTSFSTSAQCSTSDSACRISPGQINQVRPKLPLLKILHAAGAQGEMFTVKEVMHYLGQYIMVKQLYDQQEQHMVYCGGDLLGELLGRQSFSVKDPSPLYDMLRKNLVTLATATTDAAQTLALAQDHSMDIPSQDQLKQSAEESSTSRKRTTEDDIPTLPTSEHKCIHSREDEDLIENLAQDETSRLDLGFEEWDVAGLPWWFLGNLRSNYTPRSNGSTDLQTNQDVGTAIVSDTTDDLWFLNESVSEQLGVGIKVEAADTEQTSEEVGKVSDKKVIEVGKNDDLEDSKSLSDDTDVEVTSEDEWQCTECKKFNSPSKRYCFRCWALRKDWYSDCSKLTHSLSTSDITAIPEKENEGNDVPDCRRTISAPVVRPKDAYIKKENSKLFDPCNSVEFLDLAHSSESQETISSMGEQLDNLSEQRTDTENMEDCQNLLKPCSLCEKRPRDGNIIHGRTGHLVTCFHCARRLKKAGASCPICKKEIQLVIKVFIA

[5] = molecular target: Tumour suppressor protein p53/Mdm4 (Homo sapiens, UniProt O15151); assay: as §3; type: protein assay
Chain of Tumour suppressor protein p53/Mdm4 (Homo sapiens, UniProt O15151) (P04637 whole entry): as the sequence (P04637 whole entry) above
Chain of Tumour suppressor protein p53/Mdm4 (Homo sapiens, UniProt O15151) (O15151 whole entry): as the sequence (O15151 whole entry) above

Mus musculus = assay: Toxicity in nude BALB/C mouse assessed as mortality at 200 mg/kg, po qd for 14 days; type: organism-based; design: dose 200 mg/kg, route oral; settings: in vivo, 336 h
Outline: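 Male BALB/C nude mice (18−20 g) carried subcutaneous A549 implants in the right axilla. Dosing began once tumors reached 100−300 mm³, 13 days after implantation. Animals were randomized into groups of 6 per treatment and 10 controls, then given 200 mg/kg by gavage once daily for 14 consecutive days. Body weight was recorded every 4 days. Mice were sacrificed on day 29 or 33.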

A549 [6] = assay: Antitumor activity against human A549 cells expressing wild type p53 xenografted in nude BALB/C mouse assessed as inhibition of tumor growth at 200 mg/kg, po qd for 14 days; type: functional; settings: A549, 336 h, read-out: TGI
Outline: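 Male BALB/C nude mice (18−20 g) had A549 cells implanted subcutaneously in the right axilla. Dosing started on day 13, when tumors reached 100−300 mm³. Mice were randomized (6 per treatment group, 10 controls) and dosed by gavage once daily for 14 days. Caliper tumor volume (TV = 1/2 × a × b²) was taken every 4 days; relative tumor volume was used. Mice were sacrificed on day 29 or 33.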

[7] = Homo sapiens, U2OS, 72 h, read-out: IC50

Chain of Tumour suppressor p53/oncoprotein Mdm2 (Homo sapiens, UniProt P04637+Q00987) (P04637 whole entry): as the sequence (P04637 whole entry) above
Chain of Tumour suppressor p53/oncoprotein Mdm2 (Homo sapiens, UniProt P04637+Q00987) (Q00987 whole entry): as the sequence (Q00987 whole entry) above

Ki [2]	IC50 (NCI-H1299)	IC50 (U2OS; [7])	IC50 (A549 [3])	SMILES	IC50 (SAOS-2)	also measured
				O=C(C1=C(O)C(=O)N(CCCn2ccnc2)C1c1cccc(O)c1)c1ccccc1 (stereo not drawn)		Ki [1]: Not Active
				O=C(C1=C(O)C(=O)N(CCCn2ccnc2)C1c1ccc2ccccc2c1)c1ccccc1 (stereo not drawn)		Ki [1]: Not Active
0.91 µM				Cc1cc(C)cc(C2C(C(=O)c3ccccc3)=C(O)C(=O)N2CCCn2ccnc2)c1 (stereo not drawn)		
				O=C(C1=C(O)C(=O)N(CCCn2ccnc2)C1c1cccs1)c1ccccc1 (stereo not drawn)		Ki [1]: Not Active
				O=C(C1=C(O)C(=O)N(CCCn2ccnc2)C1c1ccco1)c1ccccc1 (stereo not drawn)		Ki [1]: Not Active
2.13 µM				O=c1c2cnn(-c3ccccc3)c2nc(Cc2ccccc2)n1Cc1ccccc1		
				O=C(C1=C(O)C(=O)N(CCCn2ccnc2)C1c1ccc(Cl)nc1)c1ccccc1 (stereo not drawn)		Ki [1]: Not Active
2.54 µM				O=C(C1=C(O)C(=O)N(CCCn2ccnc2)C1c1ccc(Br)cc1)c1ccc([N+](=O)[O-])cc1 (stereo not drawn)		
23.3 µM				O=C(C1=C(O)C(=O)N(CCCn2ccnc2)C1c1ccc(Cl)cc1)c1ccccc1 (stereo not drawn)		
				O=C(C1=C(O)C(=O)N(CCCn2ccnc2)C1c1ccsc1)c1ccccc1 (stereo not drawn)		Ki [1]: Not Active
				O=C(C1=C(O)C(=O)N(CCCn2ccnc2)C1c1cccnc1)c1ccccc1 (stereo not drawn)		Ki [1]: Not Active
12 µM				O=C(C1=C(O)C(=O)N(CCc2ccccc2)C1c1ccc(Br)cc1)c1cccs1 (stereo not drawn)		
0.12 µM	11.5 µM	11.5 µM	20.8 µM	O=C(C1=C(Nc2ccc(OC(F)(F)F)cc2)C(=O)N(CCCn2ccnc2)C1c1ccc(Br)cc1)c1ccccc1 (stereo not drawn)	17.9 µM	
1.76 µM				c1ccc(CN2CCN(Cc3ccccc3)C2c2cccnc2)cc1		
0.14 µM	25.8 µM	24.1 µM	29.4 µM	Cc1ccc(NC2=C(C(=O)c3ccccc3)C(c3ccc(Br)cc3)N(CCCn3ccnc3)C2=O)cc1 (stereo not drawn)	31.9 µM	
0.47 µM	17.1 µM	32.4 µM	18.5 µM	CCCCOC1=C(C(=O)c2ccccc2)C(c2ccc(Br)cc2)N(CCCn2ccnc2)C1=O (stereo not drawn)	11.6 µM	Ki [4]: Not Active
0.49 µM	19.9 µM	22.4 µM	31.2 µM	O=C(C1=C(OC2CCCCC2)C(=O)N(CCCn2ccnc2)C1c1ccc(Br)cc1)c1ccccc1 (stereo not drawn)	29.7 µM	Ki [5]: 17.9 µM
1.34 µM				COCCOC1=C(C(=O)c2ccccc2)C(c2ccc(Br)cc2)N(CCCn2ccnc2)C1=O (stereo not drawn)		Ki [5]: 2.11 µM
0.91 µM				O=C(C1=C(O)C(=O)N(CCCn2ccnc2)C1c1ccc(Br)cc1)c1ccc(Cl)cc1 (stereo not drawn)		
				O=C(C1=C(O)C(=O)N(CCCn2ccnc2)C1c1ccccn1)c1ccccc1 (stereo not drawn)		Ki [1]: Not Active
0.34 µM	10.3 µM	9.14 µM	7.29 µM	CCCCCOC1=C(C(=O)c2ccccc2)C(c2ccc(Br)cc2)N(CCCn2ccnc2)C1=O (stereo not drawn)	9.99 µM	Ki [4]: Not Active
0.19 µM	19.2 µM	13 µM	22.2 µM	O=C(C1=C(Nc2ccc(Br)cc2)C(=O)N(CCCn2ccnc2)C1c1ccc(Br)cc1)c1ccccc1 (stereo not drawn)	23.8 µM	
3.59 µM				O=C(C1=C(O)C(=O)N(CCCn2ccnc2)C1c1ccc(Br)cc1)c1ccc(I)cc1 (stereo not drawn)		
	17 µM	30.8 µM	15.7 µM	C[C@@H](NC1=C(C(=O)c2ccccc2)[C@H](c2ccc(Br)cc2)N(CCCn2ccnc2)C1=O)c1ccccc1	13.2 µM	
0.15 µM	15.6 µM	16.9 µM	20.1 µM	O=C(C1=C(Nc2ccccc2Br)C(=O)N(CCCn2ccnc2)C1c1ccc(Br)cc1)c1ccccc1 (stereo not drawn)	19.6 µM	
0.23 µM	25 µM	22.8 µM	29.9 µM	O=C(C1=C(Nc2ccc(Cl)cc2)C(=O)N(CCCn2ccnc2)C1c1ccc(Br)cc1)c1ccccc1 (stereo not drawn)	24.8 µM	
2.5 µM				COc1ccc(C(=O)C2=C(O)C(=O)N(c3nccs3)C2c2ccc(C)cc2)cc1 (stereo not drawn)		
0.29 µM	20 µM		73.1 µM	O=C(C1=C(O)C(=O)N(CCCn2ccnc2)C1c1ccc(Br)cc1)c1ccccc1 (stereo not drawn)	31.6 µM	IC50 (U2OS; u2os): Not Active; Ki [4]: Not Active

SMILES	Ki [2]	IC50 (NCI-H1299)	IC50 (U2OS; [7])	IC50 (A549 [3])	IC50 (SAOS-2)	also measured
CC(C)OC1=C(C(=O)c2ccccc2)C(c2ccc(Br)cc2)N(CCCn2ccnc2)C1=O (stereo not drawn)		18.9 µM	24.8 µM	8.72 µM	23 µM	Activity (Mus musculus): Non-toxic; inhibition in vivo at 200 mg/kg (A549 [6]): 40%
